Assay results as given in ChEMBL document CHEMBL4342523, “Discovery and Development of S6821 and S7958 as Potent TAS2R8 Antagonists” (J Med Chem, 2020).
In brackets after ≈: the same amount, converted by molar mass.

Key:
[1] = biological target: T1, Taste receptor type 2 member 8 (Homo sapiens, UniProt Q9NYW2); assay: Antagonist activity at recombinant human TAS2R8 stably expressed in cells co-expressing Galpha16gust44 assessed as inhibition of andrographolide-induced intracellular calcium level measured for 100 secs by fluo-4 dye based FLIPR assay; type: functional, cell-based
T1 sequence (Q9NYW2 whole entry): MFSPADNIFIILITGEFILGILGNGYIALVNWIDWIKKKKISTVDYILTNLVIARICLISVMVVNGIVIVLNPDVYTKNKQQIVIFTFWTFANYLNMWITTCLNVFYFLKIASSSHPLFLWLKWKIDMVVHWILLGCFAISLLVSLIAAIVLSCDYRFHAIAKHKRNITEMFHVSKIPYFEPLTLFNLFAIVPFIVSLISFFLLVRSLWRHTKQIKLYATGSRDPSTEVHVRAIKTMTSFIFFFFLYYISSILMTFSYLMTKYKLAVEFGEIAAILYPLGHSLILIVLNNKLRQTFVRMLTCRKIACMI
Method in brief: (§1)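 Recombinant cells stably expressing G16t44 chimera and TAS2R8 (clones isolated by limiting dilution), plated 24 h before assay; loaded with fluo-4 in PBS 60 min, washed, rested 15 min in dark at RT. Andrographolide agonist at its EC80, premixed with antagonist and added together; final DMSO 0.5%. Baseline read 10 s, then fluorescence followed 100 s on FLIPR.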

[2] = Stability of the compound in pH 2.8 buffer assessed as parent compound remaining measured after 24 hrs at 100 degC; type: physicochemical; settings: read-out: Stability
[3] = Solubility of the compound in pH 7.1 buffer measured after 24 hrs; type: physicochemical
[4] = Ratio of solubility of the compound in pH 7.1 buffer measured after 24 hrs to IC50 for antagonist activity at recombinant human TAS2R8 expressed in cells co-expressing Galpha16gust44 assessed as inhibition of andrographolide-induced intracellular calcium level; type: cell-based
[5] = Stability of the compound in pH 7.1 buffer assessed as parent compound remaining measured after 24 hrs at 100 degC; type: physicochemical; settings: read-out: Stability
[6] = Drug metabolism in pH <6.5 buffer assessed as S6821 formation measured under room temperature
[7] = biological target: T2, Taste receptor type 2 member 8 (Homo sapiens) (UniProt Q9NYW2); assay: Antagonist activity at recombinant human TAS2R8 stably expressed in cells co-expressing Galpha16gust44 assessed as inhibition of andrographolide-induced intracellular calcium level at 10 uM measured for 100 secs by fluo-4 dye based FLIPR assay relative to control; type: functional, cell-based; method in brief: as §1
T2 sequence (whole entry): T1 sequence (Q9NYW2 whole entry)

Row | SMILES | IC50 [1] [nM] | also measured
1 | COc1cccc(C(=O)Nc2cnn(Cc3c(C)noc3C)c2)c1 | 700 | 
2 | Cc1noc(C)c1Cn1cc(N2C(=O)[C@H](C)N(Cc3cccc(O)c3)C2=O)cn1 |  | remaining at 24 h [2]: > 99%; solubility at 24 h [3]: 60 µM (≈ 23.7 µg/mL); Ratio [4]: 3750; remaining at 24 h [5]: 92%
3 | Cc1noc(C)c1Cn1cc(NC(=O)N(CC(=O)O)Cc2cccc(O)c2)cn1 |  | Drug metabolism [6]: Metabolite detected
4 | Cc1noc(C)c1Cn1cc(N2C(=O)CNC2=O)cn1 | 900 | 
5 | Cc1noc(C)c1Cn1cc(NC(=O)c2ccccc2O)cn1 | 1000 | 
6 | Cc1noc(C)c1Cn1cc(N2C(=O)CN(Cc3ccccc3F)C2=O)cn1 | 100 | solubility at 24 h [3]: 51 µM (≈ 19.6 µg/mL); Ratio [4]: 600
7 | Cc1noc(C)c1Cn1cc(NC(=O)c2ccccc2)cn1 | 1700 to 2000 | 
8 | Cc1noc(C)c1Cn1cc(NC(=O)c2ccccn2)cn1 | 2300 | 
9 | Cc1noc(C)c1Cn1cc(NC(=O)NCc2ccccc2)cn1 | 1000 | 
10 | Cc1noc(C)c1Cn1cc(NC(=O)c2ccc3ocnc3c2)cn1 | 3000 | 
11 | COc1cccc(C(=O)Nc2cnn(Cc3c(C)noc3C)c2)n1 | 700 | 
12 | Cc1noc(C)c1Cn1cc(NC(=O)CCCc2ccccc2)cn1 | 800 | 
13 | COc1ccc(OC)c(C(=O)Nc2cnn(Cc3c(C)noc3C)c2)c1 | 300 | 
14 | Cc1noc(C)c1Cn1cc(N2C(=O)N(Cc3cccc(O)c3)C(C)(CO)C2=O)cn1 (stereo not drawn) | 100 | remaining at 24 h [2]: > 99%; solubility at 24 h [3]: 356 µM (≈ 151 µg/mL); Ratio [4]: 2660; remaining at 24 h [5]: 43%
15 | Cc1noc(C)c1Cn1cc(N2C(=O)[C@H](CO)N(Cc3cccc(O)c3)C2=O)cn1 |  | remaining at 24 h [2]: 53%; solubility at 24 h [3]: 2480 µM (≈ 1020 µg/mL); Ratio [4]: 57600; remaining at 24 h [5]: 2%
16 | Cc1noc(C)c1Cn1cc(NC(=O)CCc2ccccc2)cn1 | 400 | 
17 | Cc1noc(C)c1Cn1cc(NC(=O)Nc2ccccc2)cn1 | 2000 | 
18 | COc1ncccc1C(=O)Nc1cnn(Cc2c(C)noc2C)c1 | 1100 | 
19 | Cc1noc(C)c1Cn1cc(NS(=O)(=O)c2ccccc2)cn1 | 4000 | 
20 | Cc1noc(C)c1Cn1cc(N2C(=O)CN(Cc3ccccc3)C2=O)cn1 | 200 | remaining at 24 h [2]: > 99%; solubility at 24 h [3]: 70 µM (≈ 25.6 µg/mL); remaining at 24 h [5]: 60%
21 | Cc1noc(C)c1Cn1cc(NC(=O)Cc2ccccc2)cn1 | 800 | 
22 | Cc1noc(C)c1Cn1cc(N2Cc3ccccc3C2=O)cn1 | 9000 | 
23 | Cc1noc(C)c1Cn1cc(NC(=O)c2cccc(O)c2)cn1 | 400 | 
24 | Cc1noc(C)c1Cn1cc(N2C(=O)CN(Cc3ccccn3)C2=O)cn1 | 1000 | 

Row | SMILES | IC50 [1] [nM] | also measured
25 | COc1ccccc1CN1CC(=O)N(c2cnn(Cc3c(C)noc3C)c2)C1=O | 100 | solubility at 24 h [3]: 16 µM (≈ 6.33 µg/mL); Ratio [4]: 267
26 | Cc1noc(C)c1Cn1cc(N2C(=O)N(Cc3cccc(O)c3)C3(CCC3)C2=O)cn1 | 40 | remaining at 24 h [2]: 97%; solubility at 24 h [3]: 3 µM (≈ 1.26 µg/mL); Ratio [4]: 77; remaining at 24 h [5]: 98%
27 | Cc1noc(C)c1Cn1cc(NC(=O)c2ccc3[nH]ccc3c2)cn1 | 300 | 
28 | Cc1cc(CN2CC(=O)N(c3cnn(Cc4c(C)noc4C)c3)C2=O)n(C)n1 | 200 | 
29 | COc1ccc(C(=O)Nc2cnn(Cc3c(C)noc3C)c2)cc1 | 700 | 
30 | CCSc1ncccc1C(=O)Nc1cnn(Cc2c(C)noc2C)c1 | 2300 | inhibition [7]: 50%
31 | Cc1noc(C)c1Cn1cc(N2C(=O)c3ccccc3C2=O)cn1 | 200 | remaining at 24 h [2]: 3%; solubility at 24 h [3]: 12 µM (≈ 3.87 µg/mL); remaining at 24 h [5]: 5%
32 | Cc1noc(C)c1Cn1cc(N2C(=O)[C@@H](C)N(Cc3cccc(O)c3)C2=O)cn1 |  | remaining at 24 h [2]: > 99%; solubility at 24 h [3]: 61 µM (≈ 24.1 µg/mL); Ratio [4]: 3390; remaining at 24 h [5]: 92%
33 | Cc1noc(C)c1Cn1cc(NC(=O)c2ccc(O)cc2)cn1 | 500 | 
34 | COC(=O)c1cccc(CN2CC(=O)N(c3cnn(Cc4c(C)noc4C)c3)C2=O)c1 | 100 | 
35 | Cc1noc(C)c1Cn1cc(N2C(=O)CN(Cc3cccc(C(=O)O)c3)C2=O)cn1 | 2000 | 
36 | COc1cncc(C(=O)Nc2cnn(Cc3c(C)noc3C)c2)c1 | 800 | 
37 | Cc1noc(C)c1Cn1cc(N2C(=O)CN(CC3CCCO3)C2=O)cn1 (stereo not drawn) | 1000 | 
38 | Cc1noc(C)c1Cn1cc(N2C(=O)N(Cc3cccc(O)c3)C3(CC3)C2=O)cn1 |  | remaining at 24 h [2]: > 99%; solubility at 24 h [3]: 31 µM (≈ 12.6 µg/mL); Ratio [4]: 1550; remaining at 24 h [5]: 96%
39 | Cc1noc(C)c1Cn1cc(N2C(=O)C(=O)N(Cc3ccccc3)C2=O)cn1 | 2000 | 
40 | Cc1noc(C)c1Cn1cc(N2C(=O)CN(CC3CCCCC3)C2=O)cn1 | 300 | 
41 | Cc1noc(C)c1Cn1cc(N2C(=O)CN(Cc3ccccc3O)C2=O)cn1 | 100 | 
42 | CNC(=O)c1cccc(CN2CC(=O)N(c3cnn(Cc4c(C)noc4C)c3)C2=O)c1 | 100 | 
43 | Cc1noc(C)c1Cn1cc(N2C(=O)CN(Cc3ccc(O)cc3)C2=O)cn1 | 40 | 
44 | Cc1noc(C)c1Cn1cc(N2CCN(Cc3ccccc3)C2=O)cn1 | 1000 | 
45 | COc1ccccc1C(=O)Nc1cnn(Cc2c(C)noc2C)c1 | 1900 | 
46 | COc1ccc(C(=O)Nc2cnn(Cc3c(C)noc3C)c2)cc1OC | 1000 | 
47 | Cc1noc(C)c1CN1CC(=O)N(c2cnn(Cc3c(C)noc3C)c2)C1=O | 400 | 
